{"data": "Assay results collected from several papers", "organism": "Severe acute respiratory syndrome coronavirus 2", "note": "Lines come from different studies, so protocols differ."}
{"SMILES": "CCN(CC)CCCC(C)Nc1ccnc2cc(Cl)ccc12 (centres unmarked)", "read-out": "viral replication", "mode": "inhibitor", "cells": "Vero C1008", "tested at": "1 µM", "inhibition [%]": 48.7}
{"SMILES": "COc1ccc(C[C@@H]2c3cc(Oc4cc(C[C@@H]5c6cc(O)c(OC)cc6CCN5C)ccc4O)c(OC)cc3CCN2C)cc1", "read-out": "cytopathic effect", "cells": "Vero C1008", "tested at": "3.125 µM", "inhibition [%]": 0}
{"SMILES": "Cc1ccc(NC(=O)c2cc3c(=O)n4cccc(C)c4nc3n2C)cc1Cl", "read-out": "viral replication", "cells": "Vero", "tested at": "0.1 µM", "inhibition [%]": 67.4}
{"SMILES": "O=c1[nH]c(=O)n([C@@H]2O[C@H](CO)[C@@H](O)[C@@H]2O)cc1/C=C/Br", "read-out": "viral replication", "mode": "inhibitor", "cells": "Vero C1008", "tested at": "1 µM", "inhibition [%]": 52.6}
{"SMILES": "COCC(=O)Nc1c(I)c(C(=O)NCC(O)CO)c(I)c(C(=O)N(C)CC(O)CO)c1I (centres unmarked)", "read-out": "viral replication", "cells": "Vero C1008", "tested at": "50 µM", "inhibition [%]": 2}
{"SMILES": "CC1CCC2c3c(c4ccccc4n3Cc3ccccc3)CCN2C1 (centres unmarked)", "read-out": "viral replication", "mode": "inhibitor", "cells": "Vero C1008", "tested at": "1 µM", "inhibition [%]": 54.3}
{"SMILES": "CC(C)=CCc1c(O)ccc(C(=O)/C=C/c2ccc(O)cc2)c1O", "read-out": "cytopathic effect", "mode": "inhibitor", "cells": "Vero C1008", "tested at": "50 µM", "inhibition [%]": 0}
{"SMILES": "NCC[C@H](O)C(=O)N[C@@H]1C[C@H](N)[C@@H](O[C@H]2O[C@H](CN)[C@@H](O)[C@H](O)[C@H]2O)[C@H](O)[C@H]1O[C@H]1O[C@H](CO)[C@@H](O)[C@H](N)[C@H]1O", "read-out": "viral replication", "cells": "Vero C1008", "tested at": "50 µM", "inhibition [%]": 3}
{"SMILES": "O=C(Nc1ccccc1F)c1cc2c(=O)n3ccccc3nc2n1Cc1ccccc1", "read-out": "viral replication", "cells": "Vero", "tested at": "1 µM", "inhibition [%]": 92.3}
{"SMILES": "CC1=C(C/C=C(\\C)CC/C=C(\\C)Cc2cccc(C(C)C)c2)C(=O)c2ccccc2C1=O", "read-out": "viral replication", "mode": "inhibitor", "cells": "VeroE6/TMPRSS2", "tested at": "100 µM", "time": "72 h", "inhibition [%]": 48}
{"SMILES": "COc1c2ccoc2c(OCC=C(C)C)c2oc(=O)ccc12", "read-out": "viral replication", "mode": "inhibitor", "cells": "Calu-3", "tested at": "50 µM", "inhibition [%]": 96}
{"SMILES": "Br.CN=c1nc(-c2ccc(OC)c(OC)c2)n(-c2ccc(F)cc2)s1", "read-out": "viral replication", "mode": "inhibitor", "method": "qPCR", "cells": "Vero C1008", "tested at": "50 µM", "time": "24 h", "inhibition [%]": 35.6}
{"SMILES": "Cc1cc(NC(=O)c2cc3c(=O)n4cccc(C)c4nc3n2C)ccc1Br", "read-out": "viral replication", "cells": "Vero", "tested at": "10 nM", "inhibition [%]": 8.19}
{"SMILES": "C/C=C(/C)C(=O)O[C@H]1C(C)=C[C@]23C(=O)[C@@H](C=C(CO)[C@@H](O)[C@]12O)[C@H]1[C@@H](C[C@H]3C)C1(C)C", "read-out": "viral replication", "mode": "inhibitor", "cells": "Vero C1008", "tested at": "1 µM", "inhibition [%]": 47.4}
{"SMILES": "Cn1c(C(=O)Nc2ccc(Cl)cc2)cc2c(=O)n3ccccc3nc21", "read-out": "viral replication", "cells": "Vero", "tested at": "0.1 µM", "inhibition [%]": 37.7}
{"SMILES": "CC[C@H](C)[C@@H]1NC(=O)[C@@H](C)NC(=O)[C@H](C(C)C)NC(=O)C[C@H](/C=C/c2ccccc2)OC(=O)[C@H](C(C)C)NC1=O", "read-out": "viral replication", "mode": "inhibitor", "cells": "Calu-3", "tested at": "50 µM", "inhibition [%]": 3.01}
{"SMILES": "O=C(Nc1ccc(C(F)(F)F)cc1)c1cc(Cl)c(F)cc1O", "read-out": "viral replication", "mode": "inhibitor", "cells": "Vero C1008", "tested at": "1 µM", "inhibition [%]": 90}
{"SMILES": "CC1=C(C/C=C(\\C)CC/C=C(\\C)Cc2cccc3ccccc23)C(=O)c2ccccc2C1=O", "read-out": "viral replication", "mode": "inhibitor", "cells": "VeroE6/TMPRSS2", "tested at": "100 µM", "time": "72 h", "inhibition [%]": 48}
{"SMILES": "CC(=O)c1cccc(NC(=O)c2cc3c(=O)n4ccccc4nc3n2C)c1", "read-out": "viral replication", "cells": "Vero", "tested at": "10 µM", "inhibition [%]": 96.4}
{"SMILES": "O=C(/C=C/c1ccc(O)c(O)c1/C=C/c1ccc(O)c(O)c1)O[C@H](Cc1ccc(O)c(O)c1)C(=O)O", "read-out": "cytopathic effect", "mode": "inhibitor", "cells": "Vero C1008", "tested at": "3.125 µM", "inhibition [%]": 0}
{"SMILES": "COc1cc(F)cc2c1-c1ccc(F)cc1C21NC(=O)NC1=O (centres unmarked)", "read-out": "viral replication", "mode": "inhibitor", "cells": "Vero C1008", "tested at": "1 µM", "inhibition [%]": 52}
{"SMILES": "CC1=C(C/C=C(\\C)CC/C=C(\\C)Cc2ccc(F)cc2)C(=O)c2ccccc2C1=O", "read-out": "viral replication", "mode": "inhibitor", "cells": "VeroE6/TMPRSS2", "tested at": "100 µM", "time": "72 h", "inhibition [%]": 45}
{"SMILES": "CC1(C)CCC[C@]2(C)O[C@H]3CC[C@@]4(C)[C@@H](CC[C@]5(C)[C@@H]4CC[C@]4(C)c6c(C(O)C(=O)O)ccc(O)c6C[C@@H]54)[C@]3(C)CC[C@@H]12 (some centres unmarked)", "read-out": "viral replication", "mode": "inhibitor", "cells": "Calu-3", "tested at": "50 µM", "inhibition [%]": 0}
{"SMILES": "CCc1ccc(NC(=O)c2cc3c(=O)n4ccccc4nc3n2C)cc1", "read-out": "viral replication", "cells": "Vero", "tested at": "0.1 µM", "inhibition [%]": 51.5}
{"SMILES": "COc1cc(-c2cc3c(c(=O)o2)C[C@]2(O)[C@@]4(C)C(=O)C=CC(C)(C)[C@]4(O)CC[C@@]2(C)O3)cc(OC)c1OC", "read-out": "viral replication", "mode": "inhibitor", "cells": "Calu-3", "tested at": "50 µM", "inhibition [%]": 101}
{"SMILES": "O=C(NCCN1CCCC1)c1cc(-c2ccc(CN3CCOCC3)cc2)nc2ccc(F)cc12", "read-out": "viral replication", "mode": "inhibitor", "cells": "Vero C1008", "tested at": "1 µM", "inhibition [%]": 45.8}
{"SMILES": "O=C(O[C@@H]1Cc2c(O)cc(O)cc2O[C@@H]1c1cc(O)c(O)c(O)c1)c1cc(O)c(O)c(O)c1", "read-out": "cytopathic effect", "mode": "inhibitor", "cells": "Vero C1008", "tested at": "6.25 µM", "inhibition [%]": 0}
{"SMILES": "NC[C@@H]1O[C@H](O[C@H]2[C@@H](O)[C@H](O[C@@H]3[C@@H](O)[C@H](N)C[C@H](N)[C@H]3O[C@H]3O[C@H](CO)[C@@H](O)[C@H](O)[C@H]3N)O[C@@H]2CO)[C@H](N)[C@@H](O)[C@@H]1O", "read-out": "viral replication", "cells": "Vero C1008", "tested at": "50 µM", "inhibition [%]": 2}
{"SMILES": "CC1=C(/C=C/C(C)=C/C=C/C(C)=C/C(=O)O)C(C)(C)CCC1", "read-out": "viral replication", "mode": "inhibitor", "cells": "Vero C1008", "tested at": "1 µM", "inhibition [%]": 42.1}
{"SMILES": "Cc1cccn2c(=O)c3cc(C(=O)Nc4ccc(N(C)C)cc4)n(C)c3nc12", "read-out": "viral replication", "cells": "Vero", "tested at": "10 µM", "inhibition [%]": 94.2}
{"SMILES": "C=C[C@@](C)(/C=C/c1ccc(O)cc1)CCC=C(C)C", "read-out": "cytopathic effect", "cells": "Vero C1008", "tested at": "100 µM", "inhibition [%]": 0}
{"SMILES": "Oc1c(I)cc(Cl)c2cccnc12", "read-out": "viral replication", "mode": "inhibitor", "cells": "Vero C1008", "tested at": "30 µM", "inhibition [%]": 91.8}
{"SMILES": "CCOC(=O)c1ccc(C#Cc2ccc3c(c2)C(C)(C)CCS3)nc1", "read-out": "viral replication", "mode": "inhibitor", "cells": "Vero C1008", "tested at": "1 µM", "inhibition [%]": 49.9}
{"SMILES": "Cn1c(C(=O)Nc2ccc3c(c2)OCCO3)cc2c(=O)n3ccccc3nc21", "read-out": "viral replication", "cells": "Vero", "tested at": "10 nM", "inhibition [%]": 8}
{"SMILES": "Oc1c(Br)cc(Cl)c2cccnc12", "read-out": "viral replication", "mode": "inhibitor", "cells": "Vero C1008", "tested at": "30 µM", "inhibition [%]": "~103"}
